MrgX1 allo act – human MrgX1 positive allosteric modulation, primary screen | Q96LB2 | hit rate 0.63% among 310,000 | MrgX1-HEK293, Fluo-4 calcium flux, FDSS; hits give high values | B-score at 10 µM | AID 588675;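 active = plate-corrected calcium response at least 3 library SD above typical, normal starting fluorescence, not activating the receptor alone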;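 note: compound read alongside a low EC10 to EC30 dose of BAM8-22 agonist; peak minus trough fluorescence over baseline measured at the second addition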
RGS4 pot – potentiators or activators of RGS4. hit rate 0.92% among 310,000. HEK293 M3R/inducible RGS4, carbachol calcium flux Fluo4; hits give low values. AID 463111. B-score at 10 µM;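 active = B-score of the integrated calcium signal more than 4 SD below the library mean, with starting fluorescence not abnormally high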;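 note: negative B-score means reduced calcium response which marks RGS4 activation or potentiation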
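Also added: carbachol at ECmax as muscarinic agonist stimulus; Assay system: HEK293 cells with stable M3R and inducible RGS4; Timing: overnight RGS4 induction, 30 min dye load 37 °C, 20 min compound RT; Measured by: Fluo4-AM (2 µM) calcium-flux fluorescence, kinetic read.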
MrgX1 antagonist – human MrgX1 receptor antagonism, primary screen; Q96LB2; MRGX1-HEK293 calcium flux, Fluo-4, BAM8-22 antagonism; hits give low values; AID 588676; B-score at 10 µM; hit rate 1.3% among 310,000;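 active = calcium-response B-score plate-corrected more than 3 library SD below zero, starting fluorescence within 5 deviations, no agonist response on first addition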;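 note: peak minus trough fluorescence over baseline after final BAM8-22 challenge near maximal dose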
MrgX1 ag – activates human MrgX1 receptor signaling; MrgX1-HEK293 cells, Fluo-4 calcium fluorescence, agonist mode; hits give high values; B-score at 10 µM; hit rate 0.44% among 310,000;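 active = calcium response B-score plate-corrected fluorescence ratio at least 3 library SD, with starting fluorescence B-score inside 5 SD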
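Material: HEK293 cells stably expressing human MrgX1 receptor | Quantity: 15,000 cells per well | Times: Cells plated overnight, dye loaded 0.5 h 37 °C, 0.5 h room temperature | Measured by: Kinetic Fluo-4 NW fluorescence of intracellular calcium | Control set: Positive and negative controls per plate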
RGS4 inh – inhibitors of human RGS4; P49798; hit rate 0.45% among 310,000; B-score at 10 µM; HEK293 M3R/RGS4 inducible, Fluo-4 calcium flux; hits give high values; triggered by carbachol at its EC20;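 active = B-score, a plate-corrected calcium signal, over three deviations above library mean, with baseline fluorescence within five deviations of library mean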;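 note: RGS4 expression induced by doxycycline in cells with stable M3 receptor; B-score is computed from the integrated fluorescence ratio over baseline after carbachol; higher B-score means a larger calcium signal and so more RGS4 inhibition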
Target sequence (P49798 whole entry, looked up): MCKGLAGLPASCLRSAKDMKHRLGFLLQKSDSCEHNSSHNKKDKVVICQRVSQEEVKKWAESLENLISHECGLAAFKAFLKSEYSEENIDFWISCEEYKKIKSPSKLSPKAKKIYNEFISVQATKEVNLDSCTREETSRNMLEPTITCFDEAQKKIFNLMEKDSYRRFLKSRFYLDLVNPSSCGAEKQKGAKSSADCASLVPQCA
RGS4 act valid – confirmation of RGS4 activators. shares compounds with RGS4 pot. HEK293 M3R/RGS4 inducible, carbachol calcium flux Fluo4. inhibition, % at 10 µM. hit rate 89% among 1,100. AID 602282;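 active = inhibition above 3 SD of the buffer control wells, cut at about 41% in these data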;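 note: signal is the integrated peak-minus-minimum Fluo4 fluorescence over baseline ratio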
M3R Ca counter – RGS4 activator counter-screen hit in non-induced cells; HEK293 M3R non-induced RGS4, Fluo4 calcium flux; after carbachol challenge at its EC90; inhibition, % at 10 µM; hit rate 82% among 1,100; shares compounds with RGS4 pot;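 active = inhibition exceeding 3 SD of buffer-only control wells, cut at about 26% in these data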;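 note: percent drop in integrated peak-minus-baseline over baseline Fluo4 ratio after carbachol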
Numbers without * were called inactive; i = inactive; · = no result shown. Sampled rows, rich in hits. Any-hit rate of the full collection: about 3.5%.

SMILES | MrgX1 allo act | RGS4 pot | MrgX1 antagonist | MrgX1 ag | RGS4 inh | RGS4 act valid | M3R Ca counter
Cc1cc(/C=C2\C(=N)N3N=C(C(C)C)SC3=NC2=O)c(C)n1Cc1ccccc1 | 15.9* | i | i | i | i | · | ·
O=C(NCc1ccncc1)c1ccccc1Nc1ccc(SC(F)F)cc1 | i | -8.89* | i | i | i | 92.5* | 84.8*
O=C(COC(=O)C12CC3CC(CC(Br)(C3)C1)C2)N1CCOCC1 | i | i | i | i | i | · | ·
CCOC(=O)C1=C(CC)Nc2ccccc2N=C1NC(=O)c1oc2ccccc2c1C | i | -12.1* | i | i | i | 84.0* | 52.3*
COC(=O)c1ccc(OCCN2CCCCCC2)cc1 | i | -7.85* | i | i | i | 66.0* | 83.8*
Cc1cn(-c2cc(NC(=O)c3ccc(C)c(NC(=O)c4cccc(-c5cn[nH]c(=O)c5)c4)c3)cc(C(F)(F)F)c2)cn1 | i | i | i | i | i | · | ·
CC(=O)c1ccc(N2CCN(CC(O)COC(c3ccccc3)c3ccccc3C)CC2)cc1 (stereo unspecified) | i | -10.7* | i | i | i | 94.5* | 82.8*
CC(=O)N1CN(Cc2ccccn2)Cc2c1sc1c2CCCC1 | i | i | i | i | i | · | ·
CC12CCC(C(=O)N3CCc4ccccc43)(CC1=O)C2(C)C (stereo unspecified) | i | i | i | i | i | · | ·
Cc1ccc(C(=O)NC(=S)Nc2ccc(CN3CCCCC3)cc2)c(C)c1 | i | -7.6* | i | i | i | 82.0* | 83.8*
CN(C)CCOC(C1CCCCC1)C1CCCCC1 | i | -9.05* | i | i | i | 90.5* | 67.8*
COc1ccc(NC(=O)CN(C)C(=O)c2cc(-c3ccc(Cl)cc3)nc3ccccc23)cc1 | i | -7.95* | i | i | i | · | ·
O=C1CC(N2CCN(C/C=C/c3ccccc3)CC2)C(=O)N1Cc1cccs1 (stereo unspecified) | i | -7.91* | i | i | i | 93.5* | 25.8*
COc1ccc(CC(=O)Nc2cccc(-c3nnc(-c4ccccc4)o3)c2)cc1OC | · | -8.97* | · | · | i | 93.0* | 80.8*
CCOC(=O)c1c(NC(=S)NCC2CCCO2)sc(C)c1C (stereo unspecified) | i | i | i | i | i | · | ·
Cc1cc(C)c(C(=O)COC(=O)C2CCN(c3ccc(C(F)(F)F)cn3)CC2)cc1C | i | i | i | i | i | · | ·
Cc1sc2cc3c(c(C(=O)c4ccccc4)[n+]2c1C)-c1cccc2cccc-3c12 | i | -14* | i | i | i | 91.5* | 91.3*
CC12CCC(C(=O)Nc3ccccc3)(C/C1=N\O)C2(C)C (stereo unspecified) | i | i | i | i | i | · | ·
COc1ccc(C(=O)CNc2ccc(C)cc2C)cc1 | i | i | i | i | i | · | ·
CC(Nc1ccc(F)cc1)=[N+](C)CCNS(=O)(=O)c1ccc(Cl)cc1 | i | i | i | i | i | · | ·
Cc1nc(N2CCN(Cc3ccccc3)CC2)nc2c1C(=O)CC(c1ccco1)C2 (stereo unspecified) | i | -8.44* | i | i | i | 0.0 | 0.0
CCCCOC(=O)Cn1c(=O)n(CC(=O)OCCCC)c2ccccc21 | i | i | i | i | i | · | ·
O=C(NCCc1ccc(F)cc1)C(=O)NCC1CCCN1S(=O)(=O)c1ccccc1 (stereo unspecified) | i | -9.26* | i | i | i | 89.5* | 68.3*
O=C(NC1CC2CCCC(C1)N2Cc1ccccc1)C1CCCCC1 (stereo unspecified) | i | -9.86* | i | i | i | 59.5* | 0.0
Cc1cc(NC(=O)COc2coc(CN3CCN(c4ccc(F)cc4)CC3)cc2=O)no1 | i | i | i | i | i | · | ·
CS(=O)(=O)N1CCC(C(=O)Nc2ccc(F)c(Cl)c2)CC1 | i | -8.42* | i | i | i | 0.0 | 0.0
